Usually Ki stands for the dissociation constant of the complex between target and ligand, obtained from inhibition or displacement. The MIC90 is an inhibitory concentration at the 90% level, which refers to growth in some studies and to a panel of isolates in others.

Series [1] can be described thus: Inhibition of Mycobacterium tuberculosis KARI using 2-acetolactate as substrate preincubated for 30 mins in presence of Mg2+ and NADPH followed by substrate addition by Morrison's equation analysis. The gist of the method: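 0.27 μM MtKARI preincubated 30 min at 25 °C with inhibitor, 50 μM NADPH and 50 mM Mg²⁺ in 0.1 M Tris-HCl pH 8. Reaction started with 200 μM 2-acetolactate, and A340 decrease followed for 5 min. Compounds above 80% inhibition at 100 μM were retested at 1 nM−100 μM. Ki from Morrison equation fit.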

Series [2] concerns Mycobacterium tuberculosis. Description: Antimycobacterial activity against Mycobacterium tuberculosis H37Ra assessed as reduction in bacterial growth incubated for 5 days by resazurin dye based assay. The class given is functional. Particulars: 120 h, time 5 day. The gist of the method: (§1)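 REMA in defined minimal medium (KH2PO4, Na2HPO4, L-asparagine, ferric ammonium citrate, MgSO4, CaCl2, ZnSO4, 0.1% glycerol) at 37 °C. Compounds 2-fold serially diluted from 30 μM. Fluorescence (ex 530/em 590 nm) read 24 h after resazurin.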
A general note: The colour change of resazurin is a common sign of viable cells or microbes.

A short description of series [3]: Inhibition of Slackia exigua KARI.
A short description of series [4]: Selectivity ratio of IC50 for Mycobacterium tuberculosis KARI to IC50 for Slackia exigua KARI.
Series [5] in a line: Inhibition of Escherichia coli KARI using acetolactate as substrate assessed as slow and tight binding by measuring initial inhibition constant in presence of NADPH by spectrophotometric analysis.
Series [6] in a line: Inhibition of Escherichia coli KARI using acetolactate as substrate assessed as slow and tight binding by measuring steady-state inhibition constant in presence of NADPH by spectrophotometric analysis.
The nature of series [7]: Inhibition of Mycobacterium tuberculosis KARI expressed in Escherichia coli BL21 using 2-acetolactate as substrate in presence of NADPH by spectrophotometric analysis.
Series [8] concerns Mycobacterium tuberculosis. Put plainly: Antimycobacterial activity against Mycobacterium tuberculosis H37Rv assessed as reduction in bacterial growth incubated for 5 days by resazurin dye based assay. The class given is functional. Particulars: 120 h, time 5 day. Put shortly: as §1
Series [9] deals with Mycobacterium tuberculosis. Put plainly: Antimycobacterial activity against Mycobacterium tuberculosis H37Ra assessed as reduction in bacterial growth incubated for 5 days in presence of BCAA by resazurin dye based assay. The class given is functional. As to conditions: 120 h, time 5 day. Put shortly:
(§2)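 REMA as for the unsupplemented assay, but with medium supplemented with 1 mM each of leucine, isoleucine and valine. Defined minimal medium at 37 °C. Log-phase inoculum at final OD 0.001 (H37Ra) or 0.003 (H37Rv). 2-fold dilutions from 30 μM. Resazurin fluorescence (530/590 nm) read after 24 h.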

The test system of series [10] is Mycobacterium tuberculosis. Put plainly: Antimycobacterial activity against Mycobacterium tuberculosis H37Rv assessed as reduction in bacterial growth incubated for 5 days in presence of BCAA by resazurin dye based assay. The class given is functional. Particulars: 120 h, time 5 day. The gist of the method: as §2
The nature of series [11]: Selectivity index, ratio of MIC for antimycobacterial activity against Mycobacterium tuberculosis H37Rv in presence of BCAA to MIC for antimycobacterial activity against Mycobacterium tuberculosis H37Rv in absence of BCAA. The class given is functional.
Series [12] is described as follows: Selectivity ratio of MIC for antimycobacterial activity against Mycobacterium tuberculosis H37Ra in presence of BCAA to MIC for antimycobacterial activity against Mycobacterium tuberculosis H37Ra in absence of BCAA. The class given is functional.
For another series, the system named is RAW264.7. Description: Cytotoxicity against mouse RAW264.7 cells up to 100 uM incubated for 24 to 48 hrs by MTT assay. The class given is cell-based. Particulars: time 24-48 hrs. Put shortly:
(§3)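 Cells grown to 80% confluency, RAW 264.7 and HEK293 in DMEM, SW620 in RPMI, each with 10% FBS and 1 mM nonessential amino acids. Seeded at 2×10⁵ (RAW 264.7), 5×10³ (HEK293) or 2×10³ (SW620) per well and held 24−48 h at 37 °C, 5% CO2. Twofold dilutions added at 1% DMSO final, then overnight incubation. MTT 3 h, DMSO solubilisation, A570.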
(In general: Tetrazolium dyes change colour on reduction, which living cells bring about.)

For the next series, the system named is HEK293. Description: Cytotoxicity against human HEK293 cells up to 50 uM incubated for 24 to 48 hrs by MTT assay. The class given is cell-based. As to conditions: time 24-48 hrs. The gist of the method:
as §3

Another series has as its system SW-620. Description: Cytotoxicity against human SW-620 cells up to 50 uM incubated for 24 to 48 hrs by MTT assay. The class given is cell-based. As to conditions: time 24-48 hrs. The gist of the method:
as §3

For series [13], the system named is Mycobacterium tuberculosis. Description: Potency index, ratio of IC50 for IpOHA to IC50 for test compound for inhibition of Mycobacterium tuberculosis KARI using 2-acetolactate as substrate.

≈ marks a conversion by molar mass, not a printed value.

For the molecule `O=C(O)C(=O)N(C1CCCCC1)C1CCCCC1`, the inhibitory constant (Ki) in [1] is greater than 20000 nM.
On the same count and under the same terms, as for `O=C(O)CC(=O)N(O)C1CCCC1`, the figure is greater than 20000 nM.
The same measure, in the same setting: the result for `CCOC(=O)C(=O)N(O)C1CCCCC1` reads 1020 nM; that for `CCOC(=O)C(=O)N(CC)CC`, greater than 20000 nM.
Consider `CCCCCCOC(=O)C(=O)N(O)C1CCCC1`, for which the MIC90 in series [2] was greater than 30 µM.
For `O=C(O)C(=O)NCc1ccccc1`, in series [1], the Ki was greater than 20000 nM.
On the same count and under the same terms, the result for `CC(C)CNC(=O)C(=O)O` reads greater than 20000 nM; that for `COC(=O)CC(=O)N(O)C1CCCC1`, greater than 20000 nM.
On the same count and under the same terms, as for `CCOC(=O)C(=O)N(O)C(C)CC(C)C` (stereo not drawn), the figure is 2660 nM.
With `O=C(O)C(=O)N(O)C1CCCCC1`, the figures for the Ki in series [1] and in [3] were 39.6 nM and 8.5 nM, respectively. Besides, the Ratio IC50 in [4] came to 25.
For the molecule `CC(C)N(O)C(=O)C(=O)O`, the Ki was 160 nM in series [5], 0.09 nM in series [6] and 97.7 nM in [7].
For `CCCCCCCCOC(=O)C(=O)N(O)C1CCCC1`, the MIC90 in series [8] was determined as 2.32 µM (≈ 0.662 µg/mL); in series [2], 6.34 µM (≈ 1.81 µg/mL); in series [9], 24.9 µM; in series [10] it was 18.9 µM. In addition, the Selectivity ratio was 6 in series [11] and 3 in series [12].
On to `CCOC(=O)C(=O)N(O)C1CCCC1`, for which the Ki in series [1] was 32.2 nM.
Consider `CCCCCCCCCCCCOC(=O)C(=O)N(O)C1CCCC1`, for which the MIC90 in series [8] came out at 2.97 µM (≈ 1.01 µg/mL); in series [2], 4.99 µM (≈ 1.7 µg/mL); in series [9] it was 14.1 µM; in [10] it was 17.2 µM. Also, the Selectivity ratio in series [11] is 6; in series [12], 3.
`CC(c1ccccc1)N(O)C(=O)C(=O)O` (stereo not drawn): the Ki in series [1] was 97.7 nM; in [3], 193 nM. Moreover, the Ratio IC50 in [4] amounted to 2.
As to `CC(C)NC(=O)C(=O)O`, in series [1], the Ki is greater than 20000 nM.
On the same count and under the same terms, as for `CCOC(=O)C(=O)N(O)C(C)c1ccccc1` (stereo not drawn), the figure is 152 nM.
On to `CCCCCCCCCCOC(=O)C(=O)N(O)C1CCCC1`, for which the MIC90 in [8] worked out at 2.45 µM (≈ 0.768 µg/mL); in series [2], 3.01 µM (≈ 0.943 µg/mL); in series [9] it was 15.3 µM; in series [10], 15.2 µM. Besides, the results for the Selectivity ratio in series [11] and in series [12] were 6 and 3, respectively. Further, the Activity entry with RAW264.7, in the series with HEK293 and in the series with SW-620 was “Non-Toxic” in each case.
Regarding `CC(C)CC(C)N(O)C(=O)C(=O)O` (stereo not drawn), in [1], the Ki amounted to 660 nM.
On the same count and under the same terms, as for `CCOC(=O)C(=O)N(O)C1CCNCC1`, the figure is 3080 nM; as for `CCOC(=O)C(=O)N(C1CCCCC1)C1CCCCC1`, greater than 20000 nM.
As for `CCOC(=O)C(=O)NCc1ccccc1`, the Ki in series [1] was greater than 20000 nM.
Same read-out and setting: the result for `CCOC(=O)C(=O)N(O)C1CCN(C(=O)OC(C)(C)C)CC1` reads greater than 20000 nM; that for `CCN(CC)C(=O)C(=O)O`, greater than 20000 nM.
As to `O=C(O)C(=O)N(O)C1CCCC1`, the Ki turned out to be 19.7 nM in series [1] and 8.5 nM in [3]. The Ratio IC50 in [13] turned out to be 5. Moreover, the MIC90 in series [8] worked out at 219 µM (≈ 37.9 µg/mL).
In the case of `CCCCCCCCCCCCCCCCCCOC(=O)C(=O)N(O)C1CCCC1`, in [2], the MIC90 was greater than 30 µM.

For the origin of these results see ChEMBL document CHEMBL4732165, “Analogues of the Herbicide, N-Hydroxy-N-isopropyloxamate, Inhibit Mycobacterium tuberculosis Ketol-Acid Reductoisomerase and Their Prodrugs Are Promising Anti-TB Drug Leads” (J Med Chem, 2021).
